Consider 2 compounds from ChEMBL document CHEMBL4680120, “Novel anti-Alzheimer phenol-lipoyl hybrids: Synthesis, physico-chemical characterization, and biological evaluation” (Eur J Med Chem, 2020).

Each structure is given as a SMILES string. In brackets after ≈: the same amount, converted by molar mass. Activity calls are given as the source filed them. The rule behind the calls is not given here.

Data set [1] in a line: Stability in simulated intestinal fluid at pH 6.8 assessed as relative difference measured after 60 mins in presence of pancreatin by HPLC analysis. Format: ADME. Particulars: simulated gi fluid, pH 6.8, 1 h. The procedure, abridged:
(§1)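 Incubation in simulated gastric fluid (pH 1.2, pepsin) or simulated intestinal fluid (pH 6.8, pancreatin). Aliquots deproteinized with ice-cold acetonitrile, centrifuged at 4°C and 12000 rpm for 10 min, filtered, analyzed by HPLC. RD% = (Ci − Cf)/Ci × 100. Stable if RD < 5%. Means of three experiments.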

The nature of data set [2]: Stability in human plasma assessed as observed rate constant by HPLC analysis. The format is ADME, cell-free. In outline:
(§2)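 Compound stock added to human plasma pre-warmed to 37°C and diluted with 0.02 M phosphate buffer (pH 7.4) to 80% plasma. 100 μL samples taken over time, quenched with 200 μL cold acetonitrile, centrifuged, and supernatant analyzed by HPLC. t½ and kobs are means of three experiments.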

In data set [3] the test system is Erythrocyte. Nature of the data set: Cytoprotective activity against H2O2-induced oxidative damage in human RBC assessed as increase in cell viability measured after 72 hrs by MTT assay. Format: functional, cell-based. A general note: Tetrazolium dyes change colour on reduction, which living cells bring about.
Data set [4] is described as follows: Half life in human plasma by HPLC analysis. Format: ADME, cell-free. In outline: as §2
Data set [5] is described as follows: Stability in simulated intestinal fluid at pH 6.8 assessed as relative difference measured after 180 mins in presence of pancreatin by HPLC analysis. Format: ADME. To be noted: simulated gi fluid, pH 6.8, 3 h. The procedure, abridged: as §1
The test system of data set [6] is Erythrocyte. The data set is described as follows: Cytoprotective activity against H2O2-induced oxidative damage in human RBC assessed as recovery of H2O2-induced cell death at 50 to 100 uM measured after 72 hrs by MTT assay relative to control. The format is functional. Particulars: dose 50-100 µM.
The subject of data set [7] is SH-SY5Y. Nature of the data set: Neuroprotective activity against amyloid beta (1 to 42)-induced toxicity in human SH-SY5Y cells assessed as decrease in TNFalpha mRNA expression at IC50 measured after 48 hrs by SYBR green dye based RT-qPCR analysis. Format: functional, cell-based. The procedure, abridged: (§3)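 Differentiated SH-SY5Y cells in 6-well plates treated 48 h with Aβ1-42 (20 μM) with or without hybrid. mRNA of AD-related genes measured by RT-qPCR, normalized to β-actin. Expressed as fold change versus untreated cells. Triplicate experiments.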

Data set [8] in a line: Stability in simulated intestinal fluid at pH 6.8 assessed as relative difference measured after 15 mins in presence of pancreatin by HPLC analysis. The format is ADME. To be noted: simulated gi fluid, pH 6.8, 0.25 h. The procedure, abridged:
as §1

Data set [9] in a line: Solubility of compound in water by HPLC analysis. The format is physicochemical.
For data set [10], the system named is SH-SY5Y. The data set is described as follows: Neuroprotective activity against amyloid beta (1 to 42)-induced toxicity in human SH-SY5Y cells assessed as increase in ADAM10 mRNA expression at IC50 measured after 48 hrs by SYBR green dye based RT-qPCR analysis. The format is functional, cell-based. In outline:
as §3
A general note: Quantitative PCR measures a nucleic acid by following its amplification.

Data set [11] concerns SH-SY5Y. Nature of the data set: Neuroprotective activity against amyloid beta (1 to 42)-induced apoptosis in human SH-SY5Y cells assessed as decrease in DNA condensation at IC50 measured after 48 hrs by Hoechst 33258 staining based fluorescence microscopic assay. Format: functional, cell-based. The procedure, abridged: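 Differentiated SH-SY5Y cells, 4×10^4 per well, exposed 48 h to Aβ1-42 (20 μM) with or without hybrid. Fixed in 4% paraformaldehyde for 30 min, stained with Hoechst 33258 for 15 min. Nuclear chromatin condensation and DNA fragmentation scored by fluorescence microscopy at ×200.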

Data set [12] concerns SH-SY5Y. Nature of the data set: Neuroprotective activity against amyloid beta (1 to 42)-induced toxicity in human SH-SY5Y cells assessed as decrease in EGFR mRNA expression at IC50 measured after 48 hrs by SYBR green dye based RT-qPCR analysis. The format is functional, cell-based. The procedure, abridged: as §3
A short description of data set [13]: Stability in simulated intestinal fluid at pH 6.8 assessed as relative difference measured after 30 mins in presence of pancreatin by HPLC analysis. Format: ADME. Particulars: simulated gi fluid, pH 6.8, 0.5 h. The procedure, abridged:
as §1

The subject of data set [14] is SH-SY5Y. Nature of the data set: Neuroprotective activity against amyloid beta (1 to 42)-induced toxicity in human SH-SY5Y cells assessed as decrease in PSENEN mRNA expression at IC50 measured after 48 hrs by SYBR green dye based RT-qPCR analysis. Format: functional, cell-based. In outline: as §3
Data set [15] in a line: Stability in simulated intestinal fluid at pH 6.8 assessed as relative difference measured after 120 mins in presence of pancreatin by HPLC analysis. Format: ADME. Particulars: simulated gi fluid, pH 6.8, 2 h. In outline:
as §1

For data set [16], the system named is Erythrocyte. Nature of the data set: Cytoprotective activity against H2O2-induced oxidative damage in human RBC assessed as restoration of antioxidant activity at 50 to 100 uM measured after 72 hrs by TAC assay relative to control. The format is functional. To be noted: dose 50-100 µM.
Data set [17] is described as follows: Stability in simulated intestinal fluid at pH 6.8 assessed as hydrolysis measured immediately in presence of pancreatin by HPLC analysis. The format is ADME. Particulars: simulated gi fluid. The procedure, abridged:
as §1

What is called half-life is the time in which the quantity being followed falls by half. A higher half-life goes with slow decline. In general, solubility refers to how much of the substance goes into solution per volume. Low values mean little dissolved substance, high ones much dissolved substance. For the compound `COc1cc(/C=C/C(=O)NCCCNC(=O)CCCCC2CCSS2)ccc1O` (stereo unspecified), the “fold change (FC)” value in data set [1] is reported as 1.04%; in data set [5], 3.46%; in data set [8], 0.54%; in data set [13], 0.86%; in data set [15], 2.5%. The K in [2] stood at 0.01 h⁻¹. The Activity entry in [3] is “Dose-dependent effect”; in data set [6], 0.5%. Moreover, in [4], the half-life is 4340 min. Also, the outcome in [7], in [10], in [11], in [12] and in [14] was Active. The compound further gave a solubility in data set [9] of 49 µg/mL (≈ 112 µM).

`O=C(CCCCC1CCSS1)NCCCCCOC(=O)Cc1ccc(O)c(O)c1` (stereo unspecified): the Activity in data set [16] was 79.2%; in data set [3] it was “Dose-dependent effect”; in [6], 0.5%. Besides, the K in [2] came out at 20.56 h⁻¹. In data set [4], this compound showed a half-life of 1.8 min. The result in [7], in [10], in [11], in data set [12] and in [14] was Active. For the same compound, in [17], the Stabilty entry is “Unstable”.
